Activity calls are given as the source filed them. The rule behind the calls is not given here.

The values that follow come from ChEMBL document CHEMBL4270555, “Synthesis and biological evaluation of magnolol derivatives as melatonergic receptor agonists with potential use in depression” (Eur J Med Chem, 2018).

Series [1] can be described thus: Drug metabolism in Sprague-Dawley rat urine assessed as (2S,3S,4S,5R,6S)-6-(5'-allyl-5-(1-hydroxyallyl)-2'-((2S,3R,4S,5S,6R)-3,4,5-trihydroxy-6-(hydroxymethyl)tetrahydro-2H-pyran-2-yloxy)biphenyl-2-yloxy)-3,4,5-trihydroxytetrahydro-2H-pyran-2-carboxylic acid formation at 100 mg/kg, po by UPLC-IT-TOF-MS analysis. Type of series: ADME, organism-based. The following applies: in vivo. The essentials: (§1)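 Male/unspecified SD rats (n = 6) housed individually in metabolic cages, dosed orally at 100.0 mg/kg; controls given 0.5% CMC-Na orally. Plasma, urine and faeces collected. LC-IT-TOF-MS on C18 column at 30 °C, formic acid (0.05%) water/acetonitrile gradient 5–100% B over 18 min, 0.2 mL/min; positive and negative ion modes with automatic MS/MS.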

Series [2] concerns Rattus norvegicus. The series is described as follows: Toxicity in Sprague-Dawley rat assessed as ulceration at 2000 mg/kg, po measured over 4 hrs. The following applies: in vivo. Type of series: organism-based. The essentials: (§2)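 Acute oral toxicity run per OECD 425 in adult SD rats (180–220 g). Six animals per group: vehicle control (0.5% CMC-Na, oral), male rats and female rats each dosed orally at 2000 mg/kg. Animals were watched continuously for the first 4 h for behavior, breathing, cutaneous signs (irritation, ulceration, caustic injury, skin rashes), sensory nervous and gastrointestinal effects. Later checks were hourly for 24 h, then every 6 h for 48 h.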

A short description of series [3]: Drug metabolism in Sprague-Dawley rat urine assessed as 5,5'-diallyl-2'-hydroxybiphenyl-2-yl hydrogen sulfate formation at 100 mg/kg, po by UPLC-IT-TOF-MS analysis. Type of series: ADME, organism-based. The following applies: in vivo. The essentials: as §1
Series [4] is described as follows: Drug metabolism in Sprague-Dawley rat plasma assessed as (2S,3S,4S,5R,6S)-6-(5'-allyl-5-(1-hydroxyallyl)-2'-((2S,3R,4S,5S,6R)-3,4,5-trihydroxy-6-(hydroxymethyl)tetrahydro-2H-pyran-2-yloxy)biphenyl-2-yloxy)-3,4,5-trihydroxytetrahydro-2H-pyran-2-carboxylic acid formation at 100 mg/kg, po by UPLC-IT-TOF-MS analysis. The class given is ADME, organism-based. The settings on record: in vivo. An outline of the steps:
(§3)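 Rats (n = 6) housed in metabolic cages received 100.0 mg/kg orally; controls received 0.5% CMC-Na. Plasma, urine and faeces were collected and analyzed by LC-IT-TOF-MS on a C18 column at 30 °C. Gradient 5–100% acetonitrile with 0.05% formic acid over 18 min at 0.2 mL/min; positive and negative ion MS/MS.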

Series [5] in a line: Drug metabolism in Sprague-Dawley rat plasma assessed as (2S,3R,4S,5S,6R)-2-(5,5'-diallyl-2'-methoxybiphenyl-2-yloxy)-6-(hydroxymethyl)tetrahydro-2H-pyran-3,4,5-triol formation at 100 mg/kg, po by UPLC-IT-TOF-MS analysis. The settings on record: in vivo. The class given is ADME, organism-based. The essentials:
as §3

A short description of series [6]: Drug metabolism in Sprague-Dawley rat plasma assessed as 2'-hydroxy-5'-(1-hydroxyallyl)-5-propylbiphenyl-2-yl hydrogen sulfate formation at 100 mg/kg, po by UPLC-IT-TOF-MS analysis. Type of series: ADME, organism-based. The settings on record: in vivo. The essentials: as §3
A short description of series [7]: Drug metabolism in Sprague-Dawley rat plasma assessed as (2S,3S,4S,5R,6S)-6-(5,5'-diallyl-2'-methoxybiphenyl-2-yloxy)-3,4,5-trihydroxytetrahydro-2H-pyran-2-carboxylic acid formation at 100 mg/kg, po by UPLC-IT-TOF-MS analysis. The settings on record: in vivo. Type of series: ADME, organism-based. The essentials: as §3
Series [8] is described as follows: Drug metabolism in Sprague-Dawley rat plasma assessed as 5,5'-diallyl-2'-((2S,3R,4S,5S,6R)-3,4,5-trihydroxy-6-(hydroxymethyl)tetrahydro-2H-pyran-2-yloxy)biphenyl-2-yl hydrogen sulfate formation at 100 mg/kg, po by UPLC-IT-TOF-MS analysis. The class given is ADME, organism-based. The settings on record: in vivo. An outline of the steps:
as §1

Series [9] is described as follows: Drug metabolism in Sprague-Dawley rat urine assessed as 2'-hydroxy-5'-(1-hydroxyallyl)-5-propylbiphenyl-2-yl hydrogen sulfate formation at 100 mg/kg, po by UPLC-IT-TOF-MS analysis. The class given is ADME, organism-based. The following applies: in vivo. An outline of the steps:
as §1

Series [10] can be described thus: Drug metabolism in Sprague-Dawley rat urine assessed as 5,5'-diallylbiphenyl-2,2'-diol formation at 100 mg/kg, po by UPLC-IT-TOF-MS analysis. Type of series: ADME, organism-based. The following applies: in vivo. An outline of the steps:
as §1

The nature of series [11]: Drug metabolism in Sprague-Dawley rat plasma assessed as 1-(5'-allyl-2'-hydroxy-6-((2S,3R,4S,5S,6R)-3,4,5-trihydroxy-6-(hydroxymethyl)tetrahydro-2H-pyran-2-yloxy)biphenyl-3-yl)prop-2-en-1-one formation at 100 mg/kg, po by UPLC-IT-TOF-MS analysis. The class given is ADME, organism-based. The settings on record: in vivo. The essentials: as §3
The test system of series [12] is Mus musculus. Description: Decrease in dopamine level in Kunming mouse thalamus at 40 mg/kg, po treated for 7 days by HPLC-ECD analysis. Type of series: functional, organism-based. An outline of the steps: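 Male Kunming mice received vehicle or 40 mg/kg for 7 days, then were killed by cervical dislocation and the brain regions dissected on ice. Tissue was homogenized in ice-cold 0.2 M perchloric acid with 0.1 mM EDTA and centrifuged at 15,000 rpm, 20 min, 4 °C. Supernatant was analyzed by HPLC-ECD (+0.50 V; phosphate/octanesulfonate mobile phase, pH 3.0). Results in ng/g, mean ± SEM.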

The test system of series [13] is Mus musculus. Description: Increase in ratio of 3,4-dihydroxyphenylacetic acid and 4-hydroxy-3-methoxyphenylacetic acid to dopamine level in Kunming mouse hypothalamus at 40 mg/kg, po treated for 7 days by HPLC-ECD analysis. The class given is functional, organism-based. The essentials: (§4)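 Male Kunming mice (18–20 g) given vehicle or 40 mg/kg for 7 days, then killed by cervical dislocation. Frontal cortex, hippocampus, striatum, hypothalamus and thalamus dissected on ice, homogenized in ice-cold 0.2 M perchloric acid with 0.1 mM EDTA, centrifuged 15,000 rpm, 20 min, 4 °C. Supernatant analysed by HPLC-ECD at +0.50 V; phosphate/octanesulfonate mobile phase pH 3.0 with 12% methanol. Levels in ng/g, mean ± SEM.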

Series [14] can be described thus: Drug metabolism in Sprague-Dawley rat urine assessed as (2S,3S,4S,5R,6S)-6-(5-acryloyl-2'-hydroxy-5'-(1-hydroxyallyl)biphenyl-2-yloxy)-3,4,5-trihydroxytetrahydro-2H-pyran-2-carboxylic acid formation at 100 mg/kg, po by UPLC-IT-TOF-MS analysis. Type of series: ADME, organism-based. The following applies: in vivo. The essentials: as §1
Series [15] can be described thus: Drug metabolism in Sprague-Dawley rat plasma assessed as (2S,3S,4S,5R,6S)-3,4,5-trihydroxy-6-(5-(1-hydroxyallyl)-5'-(1-hydroxypropyl)-2'-((2S,3R,4S,5S,6R)-3,4,5-trihydroxy-6-(hydroxymethyl)tetrahydro-2H-pyran-2-yloxy)biphenyl-2-yloxy)tetrahydro-2H-pyran-2-carboxylic acid formation at 100 mg/kg, po by UPLC-IT-TOF-MS analysis. Type of series: ADME, organism-based. The following applies: in vivo. The essentials:
as §3

Series [16] has as its system Rattus norvegicus. Description: Toxicity in Sprague-Dawley rat assessed as irritation at 2000 mg/kg, po measured over 4 hrs. The class given is organism-based. The settings on record: in vivo. An outline of the steps:
as §2

Series [17] in a line: Drug metabolism in Sprague-Dawley rat feces assessed as 1-(2'-hydroxy-5'-(1-hydroxyallyl)-6-((2S,3R,4S,5S,6R)-3,4,5-trihydroxy-6-(hydroxymethyl)tetrahydro-2H-pyran-2-yloxy)biphenyl-3-yl)prop-2-en-1-one formation at 100 mg/kg, po by UPLC-IT-TOF-MS analysis. Type of series: ADME, organism-based. The settings on record: in vivo. The essentials:
as §3

The subject of series [18] is Mus musculus. Description: Increase in 4-hydroxy-3-methoxyphenylacetic acid level in Kunming mouse hypothalamus at 40 mg/kg, po treated for 7 days by HPLC-ECD analysis. Type of series: functional, organism-based. An outline of the steps:
as §4

The test system of series [19] is Mus musculus. The series is described as follows: Increase in ratio of 5-hydroxyindole-3-acetic acid to 5-hydroxytryptamine level in Kunming mouse frontal cortex at 40 mg/kg, po treated for 7 days by HPLC-ECD analysis. The class given is functional, organism-based. An outline of the steps: as §4
Series [20] relates to Rattus norvegicus. Description: Toxicity in Sprague-Dawley rat assessed as skin rashes at 2000 mg/kg, po measured over 4 hrs. The class given is organism-based. The settings on record: in vivo. The essentials: as §2

On to `C=CCc1ccc(O)c(-c2cc(CC=C)ccc2O[C@@H]2O[C@H](CO)[C@@H](O)[C@H](O)[C@H]2O)c1`, for which the Drug metabolism entry is on record as “Metabolite_Detected” in series [1]; “Metabolite_Notdetected” in series [3]; “Metabolite_Notdetected” in series [4]; “Metabolite_Detected” in series [5]; “Metabolite_Notdetected” in [6]; “Metabolite_Notdetected” in [7]. The Drug metabolism result was “Metabolite_Notdetected” in series [8]; “Metabolite_Notdetected” in series [9]; “Metabolite_Detected” in [10]; “Metabolite_Notdetected” in [11]; “Metabolite_Detected” in series [14]; “Metabolite_Notdetected” in series [15]. Also, the Drug metabolism entry in series [17] is listed as “Metabolite_Notdetected”. The Activity entry in [2], in series [16] and in series [20] was “Non-Toxic” in each case. The outcome in series [12], in series [13], in series [18] and in series [19] was Active.
